Assay results taken from ChEMBL document CHEMBL1158563, “Identification of benzimidazole-based inhibitors of the mitogen activated kinase-5 signaling pathway” (2010).

Tests used:
[1] = target: T1, Dual specificity mitogen-activated protein kinase kinase 5 (Homo sapiens) (UniProt Q13163); test: Inhibition of EGF-induced MEK5-mediated ERK5 phosphorylation in human HEK293 cells at 10 uM treated after 30 mins EGF challenge measured after 30 mins by Western blot analysis relative to control; assay type: cell-based; parameters: scale not given: the % may be the effect or the level left
T1 sequence (whole entry): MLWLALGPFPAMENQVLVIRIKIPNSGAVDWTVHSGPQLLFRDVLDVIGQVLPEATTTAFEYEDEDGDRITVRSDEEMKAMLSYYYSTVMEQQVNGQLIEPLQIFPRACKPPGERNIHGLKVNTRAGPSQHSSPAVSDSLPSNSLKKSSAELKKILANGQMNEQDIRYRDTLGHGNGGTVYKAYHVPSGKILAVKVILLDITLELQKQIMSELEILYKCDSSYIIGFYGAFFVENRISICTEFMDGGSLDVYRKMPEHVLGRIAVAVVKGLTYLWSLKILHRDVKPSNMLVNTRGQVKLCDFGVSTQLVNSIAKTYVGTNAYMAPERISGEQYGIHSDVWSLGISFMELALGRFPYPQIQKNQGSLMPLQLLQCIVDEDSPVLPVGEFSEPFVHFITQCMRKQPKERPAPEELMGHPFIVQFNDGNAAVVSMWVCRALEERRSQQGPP
How it was run: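 HEK293 cells were grown in medium with 10% heat-inactivated FBS and 0.5% penicillin/streptomycin at 37 °C, 5% CO2. They were stimulated with 50 ng/mL EGF, then given 10 µM compound (final) 30 min later, and lysed 30 min after that in 1% Triton buffer. 60 µg protein was run on 10% SDS gels and blotted for pERK1/2 (1:1000) or pERK5 (1:500).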

CCRF-CEM = test: Cytotoxicity against human CCRF-CEM cells at 10 uM assessed as cell growth relative to control; assay type: functional; conditions: read-out: Activity
HL-60(TB) = test: Cytotoxicity against human HL-60(TB) cells at 10 uM assessed as cell growth relative to control; assay type: functional; conditions: read-out: Activity
K562 = test: Cytotoxicity against human K562 cells at 10 uM assessed as cell growth relative to control; assay type: functional; conditions: read-out: Activity
MOLT-4 = test: Cytotoxicity against human MOLT4 cells at 10 uM assessed as cell growth relative to control; assay type: functional; conditions: read-out: Activity
[2] = Cytotoxicity against human […] cells at 10 uM assessed as cell growth relative to control; assay type: functional; conditions: read-out: Activity
SR = test: Cytotoxicity against human SR cells at 10 uM assessed as cell growth relative to control; assay type: functional; conditions: read-out: Activity
A549 = test: Cytotoxicity against human A549 cells at 10 uM assessed as cell growth relative to control; assay type: functional; conditions: read-out: Activity
EKVX = test: Cytotoxicity against human EKVX cells at 10 uM assessed as cell growth relative to control; assay type: functional; conditions: read-out: Activity
HOP-62 = test: Cytotoxicity against human HOP62 cells at 10 uM assessed as cell growth relative to control; assay type: functional; conditions: read-out: Activity
HOP-92 = test: Cytotoxicity against human HOP92 cells at 10 uM assessed as cell growth relative to control; assay type: functional; conditions: read-out: Activity
NCI-H226 = test: Cytotoxicity against human NCI-H226 cells at 10 uM assessed as cell growth relative to control; assay type: functional; conditions: read-out: Activity
NCI-H23 = test: Cytotoxicity against human NCI-H23 cells at 10 uM assessed as cell growth relative to control; assay type: functional; conditions: read-out: Activity
NCI-H322M = test: Cytotoxicity against human NCI-H322M cells at 10 uM assessed as cell growth relative to control; assay type: functional; conditions: read-out: Activity
NCI-H460 = test: Cytotoxicity against human NCI-H460 cells at 10 uM assessed as cell growth relative to control; assay type: functional; conditions: read-out: Activity
NCI-H522 = test: Cytotoxicity against human NCI-H522 cells at 10 uM assessed as cell growth relative to control; assay type: functional; conditions: read-out: Activity
COLO 205 = test: Cytotoxicity against human COLO205 cells at 10 uM assessed as cell growth relative to control; assay type: functional; conditions: read-out: Activity
HCC 2998 = test: Cytotoxicity against human HCC2998 cells at 10 uM assessed as cell growth relative to control; assay type: functional; conditions: read-out: Activity
HCT-116 = test: Cytotoxicity against human HCT116 cells at 10 uM assessed as cell growth relative to control; assay type: functional; conditions: read-out: Activity
HCT-15 = test: Cytotoxicity against human HCT15 cells at 10 uM assessed as cell growth relative to control; assay type: functional; conditions: read-out: Activity
HT-29 = test: Cytotoxicity against human HT-29 cells at 10 uM assessed as cell growth relative to control; assay type: functional; conditions: read-out: Activity
KM12 = test: Cytotoxicity against human KM12 cells at 10 uM assessed as cell growth relative to control; assay type: functional; conditions: read-out: Activity
SW-620 = test: Cytotoxicity against human SW620 cells at 10 uM assessed as cell growth relative to control; assay type: functional; conditions: read-out: Activity
SF-268 = test: Cytotoxicity against human SF268 cells at 10 uM assessed as cell growth relative to control; assay type: functional; conditions: read-out: Activity
SF-295 = test: Cytotoxicity against human SF295 cells at 10 uM assessed as cell growth relative to control; assay type: functional; conditions: read-out: Activity
SF-539 = test: Cytotoxicity against human SF539 cells at 10 uM assessed as cell growth relative to control; assay type: functional; conditions: read-out: Activity
SNB-19 = test: Cytotoxicity against human SNB19 cells at 10 uM assessed as cell growth relative to control; assay type: functional; conditions: read-out: Activity
SNB-75 = test: Cytotoxicity against human SNB75 cells at 10 uM assessed as cell growth relative to control; assay type: functional; conditions: read-out: Activity
U-251 = test: Cytotoxicity against human U251 cells at 10 uM assessed as cell growth relative to control; assay type: functional; conditions: read-out: Activity
LOX IMVI = test: Cytotoxicity against human LOXIMVI cells at 10 uM assessed as cell growth relative to control; assay type: functional; conditions: read-out: Activity
Malme-3M = test: Cytotoxicity against human MALME-3M cells at 10 uM assessed as cell growth relative to control; assay type: functional; conditions: read-out: Activity
M14 = test: Cytotoxicity against human M14 cells at 10 uM assessed as cell growth relative to control; assay type: functional; conditions: read-out: Activity
MDA-MB-435 = test: Cytotoxicity against human MDA-MB-435 cells at 10 uM assessed as cell growth relative to control; assay type: functional; conditions: read-out: Activity
SK-MEL-2 = test: Cytotoxicity against human SK-MEL-2 cells at 10 uM assessed as cell growth relative to control; assay type: functional; conditions: read-out: Activity
SK-MEL-28 = test: Cytotoxicity against human SK-MEL-28 cells at 10 uM assessed as cell growth relative to control; assay type: functional; conditions: read-out: Activity
SK-MEL-5 = test: Cytotoxicity against human SK-MEL-5 cells at 10 uM assessed as cell growth relative to control; assay type: functional; conditions: read-out: Activity
UACC-257 = test: Cytotoxicity against human UACC257 cells at 10 uM assessed as cell growth relative to control; assay type: functional; conditions: read-out: Activity
UACC-62 = test: Cytotoxicity against human UACC62 cells at 10 uM assessed as cell growth relative to control; assay type: functional; conditions: read-out: Activity
IGROV-1 = test: Cytotoxicity against human IGROV1 cells at 10 uM assessed as cell growth relative to control; assay type: functional; conditions: read-out: Activity
OVCAR-3 = test: Cytotoxicity against human OVCAR-3 cells at 10 uM assessed as cell growth relative to control; assay type: functional; conditions: read-out: Activity
OVCAR-4 = test: Cytotoxicity against human OVCAR4 cells at 10 uM assessed as cell growth relative to control; assay type: functional; conditions: read-out: Activity
OVCAR-5 = test: Cytotoxicity against human OVCAR5 cells at 10 uM assessed as cell growth relative to control; assay type: functional; conditions: read-out: Activity
OVCAR-8 = test: Cytotoxicity against human OVCAR8 cells at 10 uM assessed as cell growth relative to control; assay type: functional; conditions: read-out: Activity
SK-OV-3 = test: Cytotoxicity against human SKOV3 cells at 10 uM assessed as cell growth relative to control; assay type: functional; conditions: read-out: Activity
786-0 = test: Cytotoxicity against human 786-0 cells at 10 uM assessed as cell growth relative to control; assay type: functional; conditions: read-out: Activity
A498 = test: Cytotoxicity against human A498 cells at 10 uM assessed as cell growth relative to control; assay type: functional; conditions: read-out: Activity
ACHN = test: Cytotoxicity against human ACHN cells at 10 uM assessed as cell growth relative to control; assay type: functional; conditions: read-out: Activity
CAKI-1 = test: Cytotoxicity against human Caki1 cells at 10 uM assessed as cell growth relative to control; assay type: functional; conditions: read-out: Activity
RXF 393 = test: Cytotoxicity against human RXF393 cells at 10 uM assessed as cell growth relative to control; assay type: functional; conditions: read-out: Activity
SN12C = test: Cytotoxicity against human SN12C cells at 10 uM assessed as cell growth relative to control; assay type: functional; conditions: read-out: Activity
TK-10 = test: Cytotoxicity against human TK10 cells at 10 uM assessed as cell growth relative to control; assay type: functional; conditions: read-out: Activity
UO-31 = test: Cytotoxicity against human UO31 cells at 10 uM assessed as cell growth relative to control; assay type: functional; conditions: read-out: Activity
DU-145 = test: Cytotoxicity against human DU145 cells at 10 uM assessed as cell growth relative to control; assay type: functional; conditions: read-out: Activity
MCF7 = test: Cytotoxicity against human MCF7 cells at 10 uM assessed as cell growth relative to control; assay type: functional; conditions: read-out: Activity
MDA-MB-231 = test: Cytotoxicity against human MDA-MB-231 cells at 10 uM assessed as cell growth relative to control; assay type: functional; conditions: read-out: Activity
[3] = Cytotoxicity against human Hs 578T cells at 10 uM assessed as cell growth relative to control; assay type: functional; conditions: read-out: Activity
BT-549 = test: Cytotoxicity against human BT549 cells at 10 uM assessed as cell growth relative to control; assay type: functional; conditions: read-out: Activity
T47D = test: Cytotoxicity against human T47D cells at 10 uM assessed as cell growth relative to control; assay type: functional; conditions: read-out: Activity
MDA-MB-468 = test: Cytotoxicity against human MDA-MB-468 cells at 10 uM assessed as cell growth relative to control; assay type: functional; conditions: read-out: Activity
NCI/ADR-RES = test: Cytotoxicity against human NCI/ADR-RES cells at 10 uM assessed as cell growth relative to control; assay type: functional; conditions: read-out: Activity

## CCC(CO)Oc1cc(NCc2ccccc2)c2ncn(C3CCCC3)c2c1 (configuration not stated)
[1]
  Activity: 132%

## COc1cc(NCc2ccccc2)c2ncn(Cc3ccccc3)c2c1
[1]
  Activity: 136%

## c1ccc(CNc2cc(Cc3ccccc3)cc3c2ncn3C2CCCC2)cc1
[1]
  Activity: 78%

## COc1cc(NCc2ccccc2)c2ncn(C(C)C)c2c1
CCRF-CEM
  growth at 10 µM: 93.9%
HL-60(TB)
  growth at 10 µM: 50.3%
K562
  growth at 10 µM: 64.2%
MOLT-4
  growth at 10 µM: 78.7%
[2]
  growth at 10 µM: 71.5%
SR
  growth at 10 µM: 51.7%
A549
  growth at 10 µM: 110%
EKVX
  growth at 10 µM: 93.9%
HOP-62
  growth at 10 µM: 101%
HOP-92
  growth at 10 µM: 84.5%
NCI-H226
  growth at 10 µM: 97.1%
NCI-H23
  growth at 10 µM: 91.1%
NCI-H322M
  growth at 10 µM: 115%
NCI-H460
  growth at 10 µM: 107%
NCI-H522
  growth at 10 µM: 87%
COLO 205
  growth at 10 µM: 118%
HCC 2998
  growth at 10 µM: 104%
HCT-116
  growth at 10 µM: 103%
HCT-15
  growth at 10 µM: 97.9%
HT-29
  growth at 10 µM: 109%
KM12
  growth at 10 µM: 104%
SW-620
  growth at 10 µM: 146%
SF-268
  growth at 10 µM: 125%
SF-295
  growth at 10 µM: 138%
SF-539
  growth at 10 µM: 96.2%
SNB-19
  growth at 10 µM: 90.7%
SNB-75
  growth at 10 µM: 92.3%
U-251
  growth at 10 µM: 103%
LOX IMVI
  growth at 10 µM: 115%
Malme-3M
  growth at 10 µM: 49.2%
M14
  growth at 10 µM: 109%
MDA-MB-435
  growth at 10 µM: 122%
SK-MEL-2
  growth at 10 µM: 91.6%
SK-MEL-28
  growth at 10 µM: 125%
SK-MEL-5
  growth at 10 µM: 122%
UACC-257
  growth at 10 µM: 105%
UACC-62
  growth at 10 µM: 97.3%
IGROV-1
  growth at 10 µM: 92.5%
OVCAR-3
  growth at 10 µM: 103%
OVCAR-4
  growth at 10 µM: 80.6%
OVCAR-5
  growth at 10 µM: 97.2%
OVCAR-8
  growth at 10 µM: 98.7%
SK-OV-3
  growth at 10 µM: 110%
786-0
  growth at 10 µM: 96.8%
A498
  growth at 10 µM: 106%
ACHN
  growth at 10 µM: 105%
CAKI-1
  growth at 10 µM: 97.2%
RXF 393
  growth at 10 µM: 91.2%
SN12C
  growth at 10 µM: 104%
TK-10
  growth at 10 µM: 136%
UO-31
  growth at 10 µM: 83.2%
DU-145
  growth at 10 µM: 136%
MCF7
  growth at 10 µM: 5.8%
MDA-MB-231
  growth at 10 µM: 111%
[3]
  growth at 10 µM: 174%
BT-549
  growth at 10 µM: 55.6%
T47D
  growth at 10 µM: 80.1%
MDA-MB-468
  growth at 10 µM: 36.5%
NCI/ADR-RES
  growth at 10 µM: 96.5%
